pIC50: −log10 of the molar value. Where “and” joins values, the source holds several entries; their conditions need not be identical. Identical values can stand only once.

The record followed here is ChEMBL document CHEMBL1124704, “Synthesis and immunosuppressive activity of some side-chain variants of mycophenolic acid” (J Med Chem, 1990).

Assay [1] can be described thus: In vitro inhibition of human lymphocyte proliferation in response to staphylococcus protein A(SPA) was determined. The format is functional.
A short description of assay [2]: In vitro inhibition of human lymphocyte proliferation in response to pokeweed mitogen(PWM) was determined. The format is functional.
Assay [3] can be described thus: In vitro inhibition of human lymphocyte proliferation in response to phytohemagglutininin (PHA) was determined. It counts as functional.
For assay [4], the target named is Inosine-5'-monophosphate dehydrogenase 1 (Homo sapiens, UniProt P20839). The assay can be described thus: In vitro inhibition of inosine Inosine-5'-monophosphate dehydrogenase. Put shortly:
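IMPD came from a MOLT-4 cell lysate: five freeze-thaw cycles, then the high-speed (ca. 31000g) supernatant was kept. Assay in 50 mM potassium phosphate pH 7.4 with 10 μM [¹⁴C]IMP, 0.3 mM NAD, 0.1 M KCl and 1 mM EDTA, 25 min at 37 °C. Stopped with HClO₄; IMP/XMP quantified by anion-exchange HPLC with radioflow detection. Five concentrations, 0.02–5.0 μg/mL; IC₅₀ determined graphically.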

In assay [5] the test system is Mus musculus. The assay can be described thus: In vivo inhibition of plaque-forming cells in the spleen (PFC/spleen) after 40 mg/kg oral administration in mice. It counts as functional.
Assay [6] concerns Mus musculus. The assay can be described thus: In vivo inhibition of plaque-forming cells in the spleen (PFC/spleen) after 25 mg/kg oral administration in mice. The format is functional.
Assay [7] relates to Mus musculus. The assay can be described thus: In vivo antibody response to sheep red blood cells by plaque-forming cells in the spleen (PFC/spleen) after 25 mg/kg oral administration in mice. The format is functional.
For assay [8], the system named is Mus musculus. Briefly: The compound was tested in vivo for inhibition of plaques per million after 25 mg/kg oral administration in mice. It counts as functional.
Assay [9] deals with Mus musculus. Briefly: In vivo antibody response to sheep red blood cells(SRBC) by plaque-forming cells in the spleen (PFC/spleen) after 100 mg/kg oral administration in mice. The format is functional.
In assay [10] the test system is Mus musculus. The assay can be described thus: The compound was tested in vivo for inhibition of plaques per million after 40 mg/kg oral administration in mice. The format is functional.
In assay [11] the test system is Mus musculus. Briefly: In vivo inhibition of plaque-forming cells in the spleen (PFC/spleen) after 100 mg/kg oral administration in mice. It counts as functional.
For assay [12], the system named is Mus musculus. The assay can be described thus: In vivo total no of plaques in spleen was determined after 100 mg/kg oral administration in mice. The format is functional.
Assay [13] deals with Mus musculus. The assay can be described thus: The compound was tested in vivo for inhibition of plaques per million after 50 mg/kg oral administration in mice. It counts as functional.
Assay [14] deals with Mus musculus. The assay can be described thus: In vivo antibody response to sheep red blood cells(SRBC) by plaque-forming cells in the spleen (PFC/spleen) after 50 mg/kg oral administration in mice. It counts as functional.
For assay [15], the system named is Mus musculus. Briefly: In vivo total no of plaques in spleen was determined after 50 mg/kg oral administration in mice. The format is functional.
The test system of assay [16] is Mus musculus. Briefly: In vivo total no of plaques in spleen was determined after 25 mg/kg oral administration in mice. It counts as functional.
Assay [17] deals with Mus musculus. The assay can be described thus: In vivo antibody response to sheep red blood cells(SRBC) by plaque-forming cells in the spleen (PFC/spleen) after 40 mg/kg oral administration in mice. It counts as functional.
Assay [18] has as its system Mus musculus. Briefly: The compound was tested in vivo for inhibition of plaque-forming cells in the spleen (PFC/spleen) after 50 mg/kg oral administration in mice. The format is functional.
For assay [19], the system named is Mus musculus. The assay can be described thus: The compound was tested in vivo for inhibition of plaques per million after 100 mg/kg oral administration in mice. It counts as functional.
Assay [20] has as its system Mus musculus. The assay can be described thus: In vivo inhibition of plaques per million after 25 mg/kg oral administration in mice. It counts as functional.
The subject of assay [21] is Mus musculus. The assay can be described thus: In vivo for antibody response to sheep red blood cells(SRBC) by plaque-forming cells in the spleen (PFC/spleen) after 25 mg/kg oral administration in mice. It counts as functional.
The subject of assay [22] is Mus musculus. The assay can be described thus: In vivo antibody response to sheep red blood cells(SRBC) by plaque-forming cells in the spleen (PFC/spleen) after 25 mg/kg oral administration in mice. The format is functional.
Assay [23] relates to Mus musculus. The assay can be described thus: (§1) In vivo antibody response to sheep red blood cells(SRBC) by plaques per million after 25 mg/kg oral administration in mice. It counts as functional.
The subject of assay [24] is Mus musculus. The assay is described as §1. It counts as functional. The source holds these as a separate data set.

Sequence of Inosine-5'-monophosphate dehydrogenase 1 (P20839 whole entry): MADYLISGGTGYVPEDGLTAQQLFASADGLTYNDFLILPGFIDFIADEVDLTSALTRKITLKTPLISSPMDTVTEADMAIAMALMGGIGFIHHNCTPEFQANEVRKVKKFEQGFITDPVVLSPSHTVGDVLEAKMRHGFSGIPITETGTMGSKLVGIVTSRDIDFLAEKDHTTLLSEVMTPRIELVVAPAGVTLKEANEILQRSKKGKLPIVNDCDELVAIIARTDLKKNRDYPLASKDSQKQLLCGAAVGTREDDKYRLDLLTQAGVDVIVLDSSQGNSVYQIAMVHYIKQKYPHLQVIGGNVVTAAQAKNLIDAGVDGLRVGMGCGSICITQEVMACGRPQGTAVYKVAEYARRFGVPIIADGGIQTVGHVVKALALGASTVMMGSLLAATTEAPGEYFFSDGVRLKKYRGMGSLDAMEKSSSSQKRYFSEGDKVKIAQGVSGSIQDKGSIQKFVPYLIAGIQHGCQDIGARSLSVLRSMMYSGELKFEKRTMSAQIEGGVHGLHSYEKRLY

On to `COc1c(C)c2c(c(O)c1C/C=C/CCC(=O)O)C(=O)OC2`, for which the pIC50 in assay [1], in [2] and in assay [3] was 5.32 in each case.

As to `COc1c(C)c2c(c(O)c1CSCCC(=O)O)C(=O)OC2`, the pIC50 in assay [1] was less than 5.00; in [2], less than 5.00; in assay [3] it was less than 5.00; in [4] it was 4.96.

`COc1c(C)c2c(c(O)c1CC1C(F)(F)C1(C)CCC(=O)O)C(=O)OC2` (stereo unspecified): the pIC50 was 5.00 in assay [1], 5.55 in assay [2], 5.51 in [3] and 5.59 in assay [4].

As for `COc1c(C)c2c(c(O)c1CSCCCC(=O)O)C(=O)OC2`, the pIC50 in [1] is less than 5.00; in assay [2], less than 5.00; in assay [3] it was less than 5.00; in assay [4], 4.64.

With `COc1c(C)c2c(c(O)c1CC=C=C(C)CCC(=O)O)C(=O)OC2`, the pIC50 was 6.82 in assay [1], 6.46 in assay [2], 6.46 in assay [3] and 5.92 in assay [4]. Moreover, the results for the inhibition in vivo at 40 mg/kg in assay [5] and in assay [10] were 15% and 22%, respectively. The inhibition in vivo at 25 mg/kg stood at 18% in assay [6] (Mus musculus, Spleen, po) and 16% in assay [8]. For the same compound, the PFC/spleen in assay [7] was found to be 96583; in assay [9], 17000; in assay [14], 112416; in assay [17], 99333. The results for the inhibition in vivo at 100 mg/kg in [11] and in [19] were 80% and 79%, respectively. Besides, the PPM in assay [12] is 114; in [15], 657; in assay [16], 630 and 583. The inhibition in vivo at 50 mg/kg in assay [13] is -20%; in [18], -33%.

Regarding `COc1c(C)c2c(c(O)c1CC1CC1(C)CCC(=O)O)C(=O)OC2` (stereo unspecified), the pIC50 was 5.37 in assay [1], 5.77 in [2], 5.42 in assay [3] and 5.96 in assay [4].

For `COc1c(C)c2c(c(O)c1CC#CCCC(=O)O)C(=O)OC2`, the pIC50 in assay [1] was 5.12; in [2], 5.62; in assay [3], 5.32; in assay [4], 5.59.

For `COc1c(C)c2c(c(O)c1CC#CCCCC(=O)O)C(=O)OC2`, the pIC50 is less than 5.00 in assay [1], 5.22 in assay [2], 5.22 in [3] and 5.60 in [4].

On to `COc1c(C)c2c(c(O)c1CCCCCCC(=O)O)C(=O)OC2`, for which the negative-log IC50 (pIC50) in assay [1] was less than 5.00; in [2], less than 5.00; in [3], less than 5.00; in [4] it was 5.74.

Consider `COc1c(C)c2c(c(O)c1C/C=C/CCCC(=O)O)C(=O)OC2`, for which the pIC50 in assay [1], in assay [2] and in assay [3] was less than 5.00 each time.

For `COc1c(C)c2c(c(O)c1CCCCCC(=O)O)C(=O)OC2`, the pIC50 in assay [1] is 5.80; in assay [2] it was 5.37; in [3] it was 5.60; in [4], 6.03.

For the compound `COc1c(C)c2c(c(O)c1CC1C(Br)(Br)C1(C)CCC(=O)O)C(=O)OC2` (stereo unspecified), the pIC50 in assay [1] is less than 5.00; in [2], less than 5.00; in assay [3], 5.36; in [4] it was 5.51.

In the case of `COc1c(C)c2c(c(O)c1C/C=C(\C)CCC(=O)O)C(=O)OC2` [MYCOPHENOLIC ACID], the pIC50 in assay [1] was 7.22; in assay [2] it was 7.70; in [3], 7.22; in [4], 7.70. Besides, the Inhibition in assay [6] (25 mg/kg) was 69% and 46%; in assay [20], 65% and 44%. The PFC/spleen in [21] stood at 36027; in [22] it was 45333. In addition, the PPM in assay [23] was found to be 264; in assay [24], 308 PPM.

Broadly, the pIC50 is the negative decadic logarithm of the IC50, by convention in mol/L. High values mean a low IC50, low ones a high IC50. In general, inhibition in vivo refers to the drop in the measured response relative to a control, in per cent. Broadly, the Inhibition is the relative decrease from the control value, in per cent. The low end stands for a weak effect, the high end for a strong effect.
